Data taken from ChEMBL document CHEMBL1142473, “Antitumor studies. Part 5: Synthesis, antitumor activity, and molecular docking study of 5-(monosubstituted amino)-2-deoxo-2-phenyl-5-deazaflavins” (Bioorg Med Chem, 2008).
In brackets after ≈: the same amount, converted by molar mass.

Key:
KB = assay: Growth inhibition of human KB cells by MTT method; type: functional, cell-based
How it was run: (§1)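 IC50 taken from the dose-response curve; AraC run alongside as positive control.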

CCRF-HSB-2 = assay: Growth inhibition of human CCRF-HSB-2 cells by MTT method; type: functional, cell-based; how it was run: as §1

IC50 (KB) [µg/mL] | IC50 (CCRF-HSB-2) [µg/mL] | Compound
17.2 (≈ 40.9 µM) | 6.9 (≈ 16.4 µM) | CCn1c2nc(-c3ccccc3)nc(=O)c-2c(NCc2ccccc2)c2cc(C)ccc21
18 (≈ 52.3 µM) | > 100 | CCCNc1c2c(=O)nc(-c3ccccc3)nc-2n(C)c2ccccc12
6.6 (≈ 18.4 µM) | 4.7 (≈ 13.1 µM) | CCCCNc1c2c(=O)nc(-c3ccccc3)nc-2n(C)c2ccccc12
32.9 (≈ 79.4 µM) | > 100 | CCCCCCCCNc1c2c(=O)nc(-c3ccccc3)nc-2n(C)c2ccccc12
4.7 (≈ 11 µM) | 8.6 (≈ 20.1 µM) | CCCCCCCCNc1c2c(=O)nc(-c3ccccc3)nc-2n(C)c2ccc(C)cc12
8.6 (≈ 22.3 µM) | 8.9 (≈ 23 µM) | CCCCNc1c2c(=O)nc(-c3ccccc3)nc-2n(CC)c2ccc(C)cc12
2 (≈ 4.52 µM) | 5.7 (≈ 12.9 µM) | CCCCCCCCNc1c2c(=O)nc(-c3ccccc3)nc-2n(CC)c2ccc(C)cc12
1.6 (≈ 3.94 µM) | 0.75 (≈ 1.85 µM) | Cc1ccc(Nc2c3c(=O)nc(-c4ccccc4)nc-3n(C)c3ccccc23)cc1C
1.8 (≈ 4.59 µM) | 1.1 (≈ 2.8 µM) | Cc1ccc(Nc2c3c(=O)nc(-c4ccccc4)nc-3n(C)c3ccccc23)cc1
7.6 (≈ 20.4 µM) | 8.3 (≈ 22.3 µM) | CCCCNc1c2c(=O)nc(-c3ccccc3)nc-2n(CC)c2ccccc12
12 (≈ 28 µM) | 20.4 (≈ 47.6 µM) | CCCCCCCCNc1c2c(=O)nc(-c3ccccc3)nc-2n(CC)c2ccccc12
53.4 (≈ 127 µM) | 63.3 (≈ 151 µM) | CCn1c2nc(-c3ccccc3)nc(=O)c-2c(NCCc2ccccc2)c2ccccc21
2.7 (≈ 7.25 µM) | 2.1 (≈ 5.64 µM) | CCCCNc1c2c(=O)nc(-c3ccccc3)nc-2n(C)c2ccc(C)cc12
> 100 | > 100 | COC(=O)c1ccccc1Nc1c2c(=O)nc(-c3ccccc3)nc-2n(C)c2ccccc12
22 (≈ 54.1 µM) | 17.7 (≈ 43.5 µM) | Cn1c2nc(-c3ccccc3)nc(=O)c-2c(NCCc2ccccc2)c2ccccc21
66.9 (≈ 170 µM) | > 100 | Cn1c2nc(-c3ccccc3)nc(=O)c-2c(NCc2ccccc2)c2ccccc21
4.7 (≈ 11.6 µM) | 6.1 (≈ 15 µM) | CCn1c2nc(-c3ccccc3)nc(=O)c-2c(NCc2ccccc2)c2ccccc21
0.42 (≈ 1.73 µM) | 0.017 (≈ 0.0699 µM) | Nc1ccn([C@@H]2O[C@H](CO)[C@@H](O)[C@@H]2O)c(=O)n1 [CYTARABINE]
